Values belong to the compound of their own block, whether it stands above or below them.
Tests used:
Set-up in all cases: dose 0.28 mg/kg, route oral
Rattus norvegicus [1] = experiment: Drug level in Sprague-Dawley rat treated with [3H]-cis-delta4-15(S)-15-methylprostaglandin F1alpha methyl ester at 0.28 mg/kg, po assessed compound formation; type: ADME, organism-based; conditions: in vivo
Rattus norvegicus [2] = experiment: Drug metabolism in Sprague-Dawley rat assessed as metabolite 5 ((4aR,5R,6R,7aS)-6-hydroxy-5-((S)-3-hydroxy-3-methyloct-1-enyl)hexahydrocyclopenta[b]pyran-2(3H)-one) formation at 0.28 mg/kg, po administered as single dose; type: ADME, organism-based; conditions: in vivo
Method in brief: (§1)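 Urine was extracted on an Amberlite XAD-2 column and partially purified by silicic acid chromatography. Components were then separated by reversed-phase partition chromatography on Sephadex LH-20 (isooctyl alcohol–chloroform–methanol–water, 15:15:114:86), collecting 9-mL fractions. Identification used GC with radioactivity monitoring (3.8% UCW-98, 200 °C) and GC-MS of methyl ester, O-methoxime and trimethylsilyl derivatives; silylation was at 50 °C for 1 h.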

[3] = Drug excretion in Sprague-Dawley rat urine at 0.28 mg/kg, po administered as single dose within 74 hrs relative to control; type: ADME, organism-based; conditions: read-out: Drug excretion
Method in brief: (§2)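 Four female Sprague-Dawley rats (Upjohn strain), about 200 g, were fasted overnight and each given one 0.28-mg oral dose of tritium-labeled drug (1.24 × 10^7 dpm) in distilled water by gastric tube. They were then kept in metabolism cages with free food and water, and urine and feces were collected at intervals. Radioactivity was read by liquid scintillation with external-standard quench correction. Urine aliquots (0.2 mL) were counted directly; feces were homogenized in water and aliquots dried and combusted before counting.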

[4] = Drug excretion in Sprague-Dawley rat feces at 0.28 mg/kg, po administered as single dose within 74 hrs relative to control; type: ADME, organism-based; conditions: faeces, read-out: Drug excretion; method in brief: as §2
Rattus norvegicus [5] = experiment: Toxicity in Sprague-Dawley rat assessed as depression at 0.28 mg/kg, po up to 1 to 3 days; type: organism-based; conditions: in vivo
Method in brief: (§3)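 Fifteen rats were kept in metabolism cages for 17 days. Each morning they received an oral dose of 0.25 mg of tritium-labelled drug (1 × 10^7 dpm). The animals were watched for side effects, including depression, diarrhoea, faecal staining of the abdomen and mortality, over the chronic dosing period.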

Rattus norvegicus [6] = experiment: Toxicity in Sprague-Dawley rat assessed as diarrhea at 0.28 mg/kg, po up to 1 to 3 days; type: organism-based; conditions: in vivo; method in brief: as §3
Rattus norvegicus [7] = experiment: Toxicity in Sprague-Dawley rat assessed as fecal stained abdominal area at 0.28 mg/kg, po up to 1 to 3 days; type: organism-based, Abdomen; conditions: in vivo; method in brief: as §3
Rattus norvegicus [8] = experiment: Toxicity in Sprague-Dawley rat assessed as mortality at 0.28 mg/kg, po; type: organism-based; conditions: in vivo; method in brief: as §3
Rattus norvegicus [9] = experiment: Toxicity in Sprague-Dawley rat assessed as depression at 0.28 mg/kg, po after 3 days; type: organism-based; conditions: in vivo, 72 h
Rattus norvegicus [10] = experiment: Toxicity in Sprague-Dawley rat assessed as diarrhea at 0.28 mg/kg, po after 3 days; type: organism-based; conditions: in vivo, 72 h
Rattus norvegicus [11] = experiment: Toxicity in Sprague-Dawley rat assessed as fecal stained abdominal area at 0.28 mg/kg, po after 3 days; type: organism-based, Abdomen; conditions: in vivo, 72 h
Rattus norvegicus [12] = experiment: Drug metabolism in Sprague-Dawley rat assessed as metabolite 2 (cis-delta4-15-methylprostaglandin F1alpha) formation at 0.28 mg/kg, po administered as single dose; type: ADME, organism-based; conditions: in vivo; method in brief: as §1
Rattus norvegicus [13] = experiment: Drug metabolism in Sprague-Dawley rat assessed as metabolite 3 (15-methyl-2,3-dinorprostaglandin F1alpha) formation at 0.28 mg/kg, po administered as single dose; type: ADME, organism-based; conditions: in vivo; method in brief: as §1
Rattus norvegicus [14] = experiment: Drug metabolism in Sprague-Dawley rat assessed as metabolite 4 (15-methyl-2,3,4,5-tetranorprostaglandin F1alpha) formation at 0.28 mg/kg, po administered as single dose; type: ADME, organism-based; conditions: in vivo; method in brief: as §1

Drug metabolism (Rattus norvegicus [1]): metabolite_detected
Compound: CCCCC[C@](C)(O)/C=C/[C@@H]1[C@@H](CCC(=O)O)[C@@H](O)C[C@H]1O

Drug metabolism (Rattus norvegicus [1]): metabolite_detected
Compound: CCCCC[C@](C)(O)/C=C/[C@@H]1[C@H]2CCC(=O)O[C@H]2C[C@H]1O

Compound: [3H]O[C@H]1C[C@@H](O)[C@H](/C=C/[C@@](C)(O)CCCCC)[C@H]1CC/C=C\CCC(=O)OC
Drug metabolism (Rattus norvegicus [2]): metabolite_detected | dose excreted at 74 h [3]: 30% | dose excreted at 74 h [4]: 38% | Activity (Rattus norvegicus [5]): Toxic | Activity (Rattus norvegicus [6]): Toxic | Activity (Rattus norvegicus [7]): Toxic | Activity (Rattus norvegicus [8]): Non-toxic | Activity (Rattus norvegicus [9]): Non-toxic | Activity (Rattus norvegicus [10]): Non-toxic | Activity (Rattus norvegicus [11]): Non-toxic | Drug metabolism (Rattus norvegicus [12]): metabolite_detected | Drug metabolism (Rattus norvegicus [13]): metabolite_detected | Drug metabolism (Rattus norvegicus [14]): metabolite_detected

Drug metabolism (Rattus norvegicus [1]): metabolite_detected
Compound: CCCCC[C@](C)(O)/C=C/[C@@H]1[C@@H](CC/C=C\CCC(=O)O)[C@@H](O)C[C@H]1O

Drug metabolism (Rattus norvegicus [1]): metabolite_detected
Compound: CCCCC[C@](C)(O)/C=C/[C@@H]1[C@@H](CCCCC(=O)O)[C@@H](O)C[C@H]1O

From ChEMBL document CHEMBL3244217, “Metabolism of cis-delta4-15(S)-15-methylprostaglandin F1alpha methyl ester in the rat” (J Med Chem, 1978)
